Active and inactive are the calls of the source. The calls are words filed in the database; no cut-off is given here.
Tests used:
[1] = test system: HL-60; experiment: Reduction in G0/G1 phase of cell cycle arrest in HL60 cells; format: functional, cell-based; conditions: Homo sapiens
Procedure, shortened: (§1)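 HL60 cells (RPMI 1640, 10% FCS, 2 mM glutamine, 37 °C, 5% CO2) exposed to graded concentrations for 24 h; compound in DMSO diluted in complete medium, DMSO vehicle controls. Nuclei isolated, kept at 4 °C in dark, stained with 50 µg/mL propidium iodide just before flow cytometry; DNA profiles give G0/G1, S, G2/M fractions. Mean ± SEM of three determinations.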

[2] = Antitumor activity against colon cell lines of the NCI60 panel; format: functional; conditions: Homo sapiens
Procedure, shortened: (§2)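 Run by NCI in the 60-cell-line panel (details in Supporting Information). Highest concentration 10^-4 M unless noted (one case 10-2.6 M). Values expressed as -log molar concentration giving 50% growth inhibition (pGI50), total cytostasis (pTGI) or 50% cell kill (pLC50); only values >4.00 reported; mean graph midpoint is the calculated panel mean.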

[3] = Antitumor activity against breast cell lines of the NCI60 panel; format: functional; conditions: Homo sapiens; procedure, shortened: as §2
[4] = Antitumor activity against ovarian cell lines of the NCI60 panel; format: functional; conditions: Homo sapiens; procedure, shortened: as §2
[5] = test system: HL-60; experiment: Reduction in S phase of cell cycle arrest in HL60 cells; format: functional, cell-based; conditions: Homo sapiens; procedure, shortened: as §1
[6] = Antitumor activity against renal cell lines of the NCI60 panel; format: functional, Homo sapiens; conditions: Homo sapiens, renal; procedure, shortened: as §2
[7] = biological target: T1, S-adenosylmethionine decarboxylase proenzyme (Homo sapiens) (UniProt P17707); experiment: Inhibition of SAMDC in HL60 cells by release of radioactive CO2 from [14C-carboxyl]S-adenosylmethionine; conditions: HL-60
T1 sequence (whole entry): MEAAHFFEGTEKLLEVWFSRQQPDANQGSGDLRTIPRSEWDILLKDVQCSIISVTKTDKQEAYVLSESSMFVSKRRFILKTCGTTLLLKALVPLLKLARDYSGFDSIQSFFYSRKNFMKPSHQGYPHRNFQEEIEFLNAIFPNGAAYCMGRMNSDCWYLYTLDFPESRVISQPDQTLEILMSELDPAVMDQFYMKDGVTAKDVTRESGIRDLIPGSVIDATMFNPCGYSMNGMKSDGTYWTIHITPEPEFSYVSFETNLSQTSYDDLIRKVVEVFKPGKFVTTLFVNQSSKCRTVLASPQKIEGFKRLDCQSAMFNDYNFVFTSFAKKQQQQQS

[8] = test system: HL-60; experiment: Increase in p27 level in HL60 cells at 25 uM after 24 hrs; format: functional, cell-based; conditions: Homo sapiens
Procedure, shortened: (§3)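 HL60 cells held 24 h with or without 25 µM compound (DMSO vehicle); cellular proteins extracted and p21 and p27 detected by Western blotting with specific antibodies. Repeated at least twice.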

[9] = Antitumor activity against leukemia cell lines of the NCI60 panel; format: functional; conditions: Homo sapiens; procedure, shortened: as §2
[10] = test system: HL-60; experiment: Induction of cell death in HL60 cells at 50 uM within 3 hrs relative to control; format: functional, Homo sapiens
Procedure, shortened: (§4)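 Compound was dissolved in DMSO and diluted into complete medium; controls received matching DMSO. Cell death was scored by propidium iodide flow cytometry and by trypan blue exclusion. One experiment is shown, repeated three times.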

[11] = test system: HL-60; experiment: Cell cycle arrest in HL60 cells by accumulation in G2/M phase; format: functional, cell-based; conditions: Homo sapiens; procedure, shortened: as §1
[12] = test system: HL-60; experiment: Induction of cell death in HL60 cells at 25 uM after 48 hrs relative to control; format: functional, Homo sapiens; procedure, shortened: as §4
[13] = Antitumor activity against prostate cell lines of the NCI60 panel; format: functional; conditions: Homo sapiens; procedure, shortened: as §2
[14] = test system: HL-60; experiment: Increase in p21 level in HL60 cells at 25 uM after 24 hrs; format: functional, cell-based; conditions: Homo sapiens; procedure, shortened: as §3
[15] = test system: NSCLC; experiment: Antitumor activity against NSCLC cell lines of the NCI60 panel; format: functional; conditions: Homo sapiens; procedure, shortened: as §2
[16] = test system: HL-60; experiment: Mitochondrial potential in HL60 cells assessed as decrease in mitochondrial membrane potential by DiOC6 staining at 25 uM after 24 hrs; design: scale not given: the % may be the effect or the level left
[17] = test system: HL-60; experiment: Induction of cell death in HL60 cells at 50 uM after 24 hrs relative to control; format: functional, Homo sapiens; procedure, shortened: as §4
[18] = Antitumor activity against melanoma cell lines of the NCI60 panel; format: functional; conditions: Homo sapiens; procedure, shortened: as §2
[19] = test system: HL-60; experiment: Cell cycle arrest in HL60 cells by accumulation in G2/M phase at 25 uM after 24 hrs
[20] = test system: HL-60; experiment: Reduction in cell proliferation of HL60 cells at 25 uM after 48 hrs relative to control; format: functional, Homo sapiens; design: scale not given: the % may be the effect or the level left
Procedure, shortened: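 HL60 cells in complete RPMI medium incubated with compound (DMSO-diluted; vehicle controls); total cell number counted by flow cytometry relative to control. One experiment shown, repeated three times.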

[21] = Antitumor activity against CNS cell lines of the NCI60 panel; format: functional; conditions: Homo sapiens; procedure, shortened: as §2

For `Cc1sc2nc(-c3ccccn3)c(/C=N/NC(=N)N)n2c1C`, the Activity [1] was “Active”, the GI50 [2] was 18.2 µM and the TGI ([2]; read-out: pTGI (converted)) was 40.7 µM. The GI50 [3] was 22.9 µM, the TGI ([3]; read-out: pTGI (converted)) was 41.7 µM and the GI50 [4] was 18.6 µM. The TGI ([4]; read-out: pTGI (converted)) was 37.2 µM, the Activity [5] was “Active” and the GI50 [6] was 6.61 µM. For the same compound, the TGI ([6]; read-out: pTGI (converted)) was 31.6 µM, the Activity [7] was “inactive” and the Activity [8] was “Active”. It also gave a GI50 [9] of 52.5 µM, a TGI ([9]; read-out: pTGI (converted)) of 83.2 µM and an Activity [10] of 45%. For the same compound, the Activity [11] was “Dose-dependent effect”, the Activity [12] was 25% and the GI50 [13] was 22.4 µM. For the same compound, the TGI ([13]; read-out: pTGI (converted)) was 57.5 µM, the Activity [14] was “Active” and the GI50 [15] was 18.2 µM. It also gave a TGI ([15]; read-out: pTGI (converted)) of 37.2 µM, an Activity [16] of 50% and an Activity [17] of 100%. It also gave a GI50 [18] of 17 µM, a TGI ([18]; read-out: pTGI (converted)) of 33.1 µM and an Activity [19] of 52%. For the same compound, the Activity [20] was greater than 80%, the GI50 [21] was 20.9 µM and the TGI ([21]; read-out: pTGI (converted)) was 41.7 µM.

— ChEMBL document CHEMBL1138854, “Synthesis and antitumor activity of guanylhydrazones from 6-(2,4-dichloro-5-nitrophenyl)imidazo[2,1-b]thiazoles and 6-pyridylimidazo[2,1-b]thiazoles(1)” (2006)
